CCR6 antag: antagonists of human CCR6 receptor; AID 493098; inhibition, % at 20 µM; 340,000 compounds, 0.49% hits; CHO-K1 CCR6 PathHunter beta-arrestin, luminescence, CCL20-stimulated; P51684;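 active = compounds whose inhibition of the agonist-driven luminescence signal at 20 µM reaches about 50%, limit read from the data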;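 also: cells stimulated with CCL20 at 14 nM final; plate controls were DMSO with CCL20 for no effect and DMSO without agonist for full effect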
APJ antag: antagonists of human APJ apelin receptor; CHO-K1 APJ beta-arrestin complementation, luminescence; P35414; 330,000 compounds, 0.32% hits; inhibition, % at 20 µM;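 active = inhibition above about 40% at 20 µM, limit read from the data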;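 also: cells challenged with 10 nM apelin-13 agonist together with compound; plate controls were apelin-13 plus DMSO wells for no effect and DMSO wells lacking apelin-13 for full effect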
APJ ag: APJ receptor agonism; CHO-K1 APJ PathHunter beta-arrestin, luminescence; 0% DMSO wells, 100% apelin; P35414; 330,000 compounds, 0.11% hits; activation, % at 20 µM;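 active = activation more than six SD over the plate average, tested at 20 µM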;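 also: 0% = DMSO alone and 100% = apelin-13 at 10 nM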
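Material: engineered CHO-K1 APJ arrestin reporter cells; amount: 1000 CHO-K1 reporter cells seeded per well; incubation: compound stimulation 90 min at 25 °C, detection 60 min; signal: luminescent beta-gal fragment complementation, chemiluminescent substrate; read-out basis: APJ agonist activity; controls: DMSO-only wells as negative, 10 nM Apelin-13 as positive control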
PKA-R1A act: PKA-R1A complex activation | activation, % at 11.4 µM | AID 504707 | 340,000 compounds, 0.083% hits | PKA-R1A dissociation, Cy5-IP20 fluorescence polarization; scaled: DMSO 0%, 113 µM cGMP 100%;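 active = percent activation above the mean of all tested compounds plus 3 SD, cut at about 19% in these data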;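 also: higher means more PKAc released from R1A so a rise in polarization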
CXCR6 block: blocks human CXCR6 beta-arrestin recruitment; CHO-K1 PathHunter CXCR6 beta-arrestin, luminescence; inhibition, % at 20 µM; 360,000 compounds, 0.36% hits; AID 602244; in the data active = inhibition above about 34%, passing the limit was not always enough;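 also: antagonist mode with CXCL16 agonist at 10 nM final; 0% = 10 nM CXCL16 with DMSO and 100% = unstimulated wells without agonist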
PKA-R2B activ: PKA-R2B complex activation; 340,000 compounds, 0.079% hits; activation, % at 11.4 µM; PKA-R2B holoenzyme dissociation, Cy5-IP20 fluorescence polarization; R2B truncated from residue 108, S112A mutant; 0% DMSO only, 100% 113 µM cGMP; P22694+P31323;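 active = activation above a cutoff set at the mean over all compounds plus 3 SD, cut at about 18% in these data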;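 also: higher means more holoenzyme dissociation and a rise in polarization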
Target sequence (P31323 whole entry, looked up, other chains not shown, the tested form may be a part): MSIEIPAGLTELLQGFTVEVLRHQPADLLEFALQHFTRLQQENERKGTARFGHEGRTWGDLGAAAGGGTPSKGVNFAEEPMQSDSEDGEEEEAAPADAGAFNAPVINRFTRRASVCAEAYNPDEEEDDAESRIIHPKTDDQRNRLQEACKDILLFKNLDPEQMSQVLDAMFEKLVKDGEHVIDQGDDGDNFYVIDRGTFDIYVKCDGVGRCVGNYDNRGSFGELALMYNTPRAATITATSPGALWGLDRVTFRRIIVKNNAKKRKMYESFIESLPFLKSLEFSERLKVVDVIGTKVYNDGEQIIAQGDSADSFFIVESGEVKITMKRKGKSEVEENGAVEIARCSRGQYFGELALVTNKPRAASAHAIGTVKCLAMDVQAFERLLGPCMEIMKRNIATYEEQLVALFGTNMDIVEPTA
APJ ag confirm: confirmation of human APJ apelin receptor agonists; shares compounds with APJ ag; CHO-K1 APJ PathHunter beta-arrestin, luminescence; activation, % at 20 µM; 310 compounds, 10% hits; AID 2764;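 active = activation above 40%, taking the highest of four retests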;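 also: plate controls were DMSO wells for no effect and apelin-13 at 10 nM for full effect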
APJ antag confirm: APJ receptor antagonism confirmation. inhibition, % at 20 µM. shares compounds with APJ antag. 950 compounds, 66% hits. APJ beta-arrestin recruitment, luminescence, antagonist mode; in the data active = inhibition above about 50%
The depositor's hits bear a star. This is a sample that favours compounds with a hit; in the whole collection about 0.88% have one here.

What do the screens show for `CCOc1cc2[nH]c(=S)n(CCCN3CCOCC3)c(=O)c2cc1OCC`?
CCR6 antag: -1; APJ antag: 1; APJ ag: 17*; PKA-R1A act: -10; CXCR6 block: -1; PKA-R2B activ: -6; APJ ag confirm: 24

Results for COc1ccc2nc(C)cc(N/N=C/c3ccccc3)c2c1 ?
CCR6 antag: 26; APJ antag: -10; APJ ag: 21; PKA-R1A act: 3; CXCR6 block: 4; PKA-R2B activ: 1

What do the screens show for `Cc1cccc(C(=O)OCc2cc(=O)oc3c(C)c(C)ccc23)c1O`?
CCR6 antag: -6; APJ antag: 11; APJ ag: 24*; PKA-R1A act: -10; CXCR6 block: 9; PKA-R2B activ: -4; APJ ag confirm: 8

Results for COc1ccccc1CN1C(=NC(=O)CCC2CCCC2)SC2CS(=O)(=O)CC21 (stereo not given) ?
CCR6 antag: 8; APJ antag: 47*; APJ ag: -2; PKA-R1A act: -10; CXCR6 block: -7; PKA-R2B activ: 5; APJ antag confirm: 2

How did O=C(c1ccc([N+](=O)[O-])o1)N1CCN(c2nc3c(Cl)cccc3s2)CC1 do in these assays?
CCR6 antag: -6; APJ antag: -22; APJ ag: 32*; PKA-R1A act: 2; CXCR6 block: -16; PKA-R2B activ: -10; APJ ag confirm: 7

Results for CCOc1cc2[nH]c(=S)n(CCN3CCCCC3CC)c(=O)c2cc1OCC (stereo not given) ?
CCR6 antag: 3; APJ antag: 4; APJ ag: 78*; PKA-R1A act: -9; CXCR6 block: 3; PKA-R2B activ: -6; APJ ag confirm: 39

What do the screens show for `CCN(CC)S(=O)(=O)c1cc(C(=O)NCCN2CCOCC2)ccc1Cl`?
CCR6 antag: -2; APJ antag: 5; APJ ag: -1; PKA-R1A act: 3; CXCR6 block: -1; PKA-R2B activ: 2

Results for CCOc1ccc(NC(=O)C2CCC(CNc3c(N4CCCCC4)c(=O)c3=O)CC2)cc1 (stereo not given) ?
CCR6 antag: -1; APJ antag: 47*; APJ ag: -2; PKA-R1A act: 2; CXCR6 block: 6; PKA-R2B activ: -4; APJ antag confirm: 19

What do the screens show for `CCCCN1C(=O)C(CC(=O)NCC2CCCCC2)CC(C(=O)N2CCCCCC2)=C1C` (stereo not given)?
CXCR6 block: 10

Results for Cc1ccc(C(=O)COC(=O)C(C)N2C(=O)C3C4CCC(C4)C3C2=O)cc1C (stereo not given) ?
CCR6 antag: 12; APJ antag: -6; APJ ag: -1; PKA-R1A act: 11; CXCR6 block: -1; PKA-R2B activ: -17

What do the screens show for `Cn1c(=O)c(C(=S)NC(=O)C2CC2)c(N)n(Cc2ccccc2)c1=O`?
APJ antag: 42*; APJ ag: -13; APJ antag confirm: 72*

What do the screens show for `Cc1ccc(C(=O)O)cc1NC(=S)NC(=O)c1ccc([N+](=O)[O-])c(C)c1`?
CCR6 antag: 41; APJ antag: 40*; APJ ag: -5; PKA-R1A act: 11; CXCR6 block: 30; PKA-R2B activ: -3; APJ antag confirm: 37

Results for Cc1cc(C(=O)CSc2nc3ccccc3[nH]2)c(C)n1CC1CCCO1 (stereo not given) ?
CCR6 antag: -43; APJ antag: -27; APJ ag: 21*; PKA-R1A act: -4; CXCR6 block: -5; PKA-R2B activ: -9; APJ ag confirm: 13

How did COC(=O)C1=C(Cn2cnc3ccccc32)NC(=O)NC1c1cc(C)ccc1C (stereo not given) do in these assays?
CCR6 antag: 14; APJ antag: 46*; APJ ag: 76*; PKA-R1A act: -3; CXCR6 block: 3; PKA-R2B activ: -4; APJ ag confirm: 62*; APJ antag confirm: 29

What do the screens show for `CS(=O)(=O)c1ccc2nc(NC(=O)Nc3cccc(Cl)c3)sc2c1`?
CCR6 antag: 7; APJ antag: -20; APJ ag: 28*; PKA-R1A act: -1; CXCR6 block: 6; PKA-R2B activ: 10; APJ ag confirm: 16

Results for Nc1nc(=O)n(C2CCC(CO)O2)cc1F (stereo not given) ?
CXCR6 block: 0

Results for O=C(COC(=O)c1cnccn1)c1ccc([N+](=O)[O-])cc1 ?
CCR6 antag: -17; APJ antag: 8; APJ ag: -2; PKA-R1A act: -9; CXCR6 block: -5; PKA-R2B activ: -5

What do the screens show for `CCSC1(SCC)N=C(N)C2(C#N)C(c3ccc(OC)c(OC)c3OC)C12C#N` (stereo not given)?
CCR6 antag: 58*; APJ antag: 51*; APJ ag: -4; PKA-R1A act: -2; CXCR6 block: 39; PKA-R2B activ: 6; APJ antag confirm: 72*

How did Cc1ccc(NC(=O)Nc2ccc3c(c2)OCO3)cc1F do in these assays?
CCR6 antag: 8; APJ antag: -5; APJ ag: -6; PKA-R1A act: -2; CXCR6 block: -9; PKA-R2B activ: 11

Results for Cc1cnc2ccc(F)cc2c1 ?
CXCR6 block: -11

How did CCCC[C@H]1C2=C3[C@@H](CC(C(=O)OC)=C[C@@H](C(=O)OC)[C@H]3C(C)(C)C2=O)n2c(=O)n(-c3ccccc3)c(=O)n21 do in these assays?
CCR6 antag: 5; APJ antag: 12; APJ ag: 5; PKA-R1A act: -6; CXCR6 block: 7; PKA-R2B activ: -15

How did O=C(COc1ccc(Br)cc1Br)NC(=S)N1CCCc2ccccc21 do in these assays?
CCR6 antag: -2; APJ antag: 2; APJ ag: -6; PKA-R1A act: -22; CXCR6 block: -4; PKA-R2B activ: 3

How did COc1ccc(C(=O)N(Cc2ccco2)Cc2cccs2)c(O)c1 do in these assays?
CCR6 antag: 11; APJ antag: 19; APJ ag: -9; PKA-R1A act: -7; CXCR6 block: 4; PKA-R2B activ: 0

Results for CCCCCCCCCn1c2c(c(=N)c3c1CCC3)CCCC2 ?
CCR6 antag: 16; APJ antag: 41*; APJ ag: 10*; CXCR6 block: -15; APJ ag confirm: 7; APJ antag confirm: 38

How did O=C1[C@@H](c2ccccc2)CC[C@@H]2C=CC[C@H]3CCN1[C@@H]32 do in these assays?
CXCR6 block: -2
